Article PMC7816766 (Journal of Medicinal Chemistry, 2020)
Entries after “also recorded” stand apart in the source; their conditions may differ. One block for each compound: values may come before it.

Experiments:
[1] = cited from earlier work
[2] = system: MDA-MB-231 or MDA-MB-468 cells; assay: Cell viability/growth of breast cancer cells harboring active STAT3; assay type: cell-based, human; conditions: for activity against breast cancer cells: up to 10 μM; for viability, anchorage-dependent and independent growth, and colony formation: at 1 μM or less
STAT3 = STAT3 (Mus musculus, UniProt P42227); assay type: biochemical; conditions: for direct effect on STAT3 activity in the DNA-binding assay/EMSA: up to 10 μM
Sequence of STAT3 (P42227 2-770 limits assumed): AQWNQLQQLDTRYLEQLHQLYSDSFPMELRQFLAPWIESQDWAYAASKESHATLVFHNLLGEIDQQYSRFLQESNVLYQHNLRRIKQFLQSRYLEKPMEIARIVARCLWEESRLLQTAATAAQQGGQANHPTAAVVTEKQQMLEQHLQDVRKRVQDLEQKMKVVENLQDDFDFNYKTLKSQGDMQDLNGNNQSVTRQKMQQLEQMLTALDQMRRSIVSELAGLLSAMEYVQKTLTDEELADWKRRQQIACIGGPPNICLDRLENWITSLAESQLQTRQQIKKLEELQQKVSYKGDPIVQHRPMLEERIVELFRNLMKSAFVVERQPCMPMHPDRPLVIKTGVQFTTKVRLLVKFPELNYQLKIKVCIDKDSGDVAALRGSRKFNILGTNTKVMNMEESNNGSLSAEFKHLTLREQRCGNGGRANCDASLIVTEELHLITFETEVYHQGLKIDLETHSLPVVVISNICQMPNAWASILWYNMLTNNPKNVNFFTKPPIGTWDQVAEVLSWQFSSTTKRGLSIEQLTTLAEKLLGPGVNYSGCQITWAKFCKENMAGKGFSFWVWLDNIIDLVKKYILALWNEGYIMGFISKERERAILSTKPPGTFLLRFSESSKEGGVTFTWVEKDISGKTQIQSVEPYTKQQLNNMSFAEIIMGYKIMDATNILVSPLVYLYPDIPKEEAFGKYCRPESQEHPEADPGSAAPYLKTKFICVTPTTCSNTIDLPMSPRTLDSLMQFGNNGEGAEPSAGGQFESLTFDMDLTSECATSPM
STAT5:STAT5 homodimers = assay type: biochemical; conditions: 10 µM, MGFe probe (Fig. S6)
STAT1:STAT1 homodimers = target: T1, STAT1:STAT1 homodimers (Mus musculus, UniProt P42225); assay type: biochemical; conditions: 10 µM, MGFe probe (Fig. S6)
T1 sequence (P42225 2-749 limits assumed): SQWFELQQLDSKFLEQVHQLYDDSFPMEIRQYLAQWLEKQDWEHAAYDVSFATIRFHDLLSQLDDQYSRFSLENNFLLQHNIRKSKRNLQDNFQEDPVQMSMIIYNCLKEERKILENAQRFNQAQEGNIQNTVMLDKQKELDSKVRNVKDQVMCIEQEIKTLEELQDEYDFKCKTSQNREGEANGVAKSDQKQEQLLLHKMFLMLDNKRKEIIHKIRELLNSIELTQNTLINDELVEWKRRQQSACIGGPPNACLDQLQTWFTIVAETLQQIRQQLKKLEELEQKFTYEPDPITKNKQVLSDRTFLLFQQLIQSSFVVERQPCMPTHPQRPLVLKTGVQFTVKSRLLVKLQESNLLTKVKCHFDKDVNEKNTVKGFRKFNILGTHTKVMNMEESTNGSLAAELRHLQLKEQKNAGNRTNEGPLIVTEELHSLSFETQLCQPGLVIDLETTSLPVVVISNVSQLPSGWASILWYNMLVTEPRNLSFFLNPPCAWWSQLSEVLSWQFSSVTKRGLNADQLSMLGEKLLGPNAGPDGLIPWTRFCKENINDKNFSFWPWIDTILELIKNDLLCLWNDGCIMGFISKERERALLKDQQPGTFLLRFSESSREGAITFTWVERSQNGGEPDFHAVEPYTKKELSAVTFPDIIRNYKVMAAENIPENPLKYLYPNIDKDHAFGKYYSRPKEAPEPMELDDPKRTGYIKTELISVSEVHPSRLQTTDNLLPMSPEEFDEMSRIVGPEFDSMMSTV

MDA-MB-231 cells [3] = assay: CyQuant cell viability assay, MDA-MB-231; assay type: cell-based; conditions: Homo sapiens, MDA-MB-231, 72 h, read-out: Cell viability EC50 MDA-MB-231
MCF-10A cells = assay: CyQuant cell viability assay, MCF-10A; assay type: cell-based; conditions: Homo sapiens, 72 h, read-out: Cell viability EC50 MCF-10A
Method in brief: (§1)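 Cells in 96-well plates were treated with test compound over a range of concentrations for 72 h, then assayed with CyQuant. Viability was normalised to control as % and plotted against concentration to derive EC50. Media: MCF-10A in DMEM/F12 with 5% horse serum, EGF, insulin and hydrocortisone; other lines in DMEM with 10% heat-inactivated FBS.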

MDA-MB-468 cells = assay: CyQuant cell viability assay, MDA-MB-468; assay type: cell-based; conditions: Homo sapiens, MDA-MB-468, 72 h, read-out: Cell viability EC50 MDA-MB-468
Method in brief: as §1

MDA-MB-231 cells [4] = assay: Clonogenic; assay type: cell-based, human; conditions: treated once
Method in brief: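 Cells were seeded as single-cell cultures at 250 cells per well. They were treated once the next day with test compound at 0–1 μM and cultured until large colonies were visible. Colonies were stained with crystal violet for 4 h and photographed. Data came from three independent determinations.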

[5] = system: STAT3 DNA-binding activity in MDA-MB-468 cells; assay: Constitutive STAT3 DNA-binding activity in treated breast cancer cells; assay type: cell-based, human; conditions: for earliest time of inhibition of STAT3 DNA-binding activity in cells: MDA-MB-468; for constitutive STAT3 DNA-binding activity in cells: cells treated with 1–5 μM (BBI-608 0.5–5 μM, 2–3 h)
Method in brief: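 MDA-MB-468 cells were treated with 5 μM test compound for 1–3 h; controls received 0.05% DMSO. Nuclear extracts of equal total protein were incubated with 33P-labelled hSIE probe (c-fos m67 variant) for 30 min at 30 °C. STAT3:DNA complexes were then resolved by EMSA. Results came from two to three independent determinations.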

MDA-MB-231 cells [6] = assay: Cell growth by trypan blue exclusion/phase-contrast microscopy, MDA-MB-231; assay type: cell-based, human; conditions: 2 μM
pY705STAT3 = assay: Immunoblotting for pY705STAT3 in treated breast cancer cells; assay type: cell-based, human; conditions: 1–5 μM, 0–24 h (BBI-608 0.5–5 μM, 2–3 h)
Method in brief: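 Controls received 0.05% DMSO. Equal-protein RIPA whole-cell lysates were immunoblotted for pY705STAT3, STAT3 and tubulin. Results came from two to three independent determinations.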

MCF-7 cells [7] = assay: Cell growth by trypan blue exclusion/phase-contrast microscopy, MCF-7; assay type: cell-based, human; conditions: 2 μM
Method in brief: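 Cells cultured in 6-well plates and treated once with 2 μM test compound. Every 24 h (up to 96 h), cells were harvested and viable cells counted by trypan blue exclusion under phase-contrast microscopy. Counts were plotted against treatment duration. Cells were grown in DMEM with 10% heat-inactivated FBS.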

MCF-7 cells [8] = assay: CyQuant cell viability assay, MCF-7; assay type: cell-based, human
Method in brief: as §1

SMILES: CN(CC(=O)N(Cc1ccc(C2CCCCC2)cc1)c1ccc(C(=O)O)c(O)c1)S(=O)(=O)c1c(F)c(F)c(F)c(F)c1F [BP-1-102]
cellular activities of parent lead compounds [1]: 10 to 20 µM

SMILES: O=C(O)c1ccc(N(Cc2ccc(C3CCCCC3)cc2)C(=O)[C@H]2CCN2S(=O)(=O)c2c(F)c(F)c(F)c(F)c2F)cc1O [Compound 5a, (R)-4-(N-(4-cyclohexylbenzyl)-1-((perfluorophenyl)sulfonyl)azetidine-2-carboxamido)-2-hydroxybenzoic acid]
activity against breast cancer cells [2]: no activity

SMILES: O=C(O)c1ccc(N(Cc2ccc(C3CCCC3)cc2)C(=O)[C@H]2CCN2S(=O)(=O)c2c(F)c(F)c(F)c(F)c2F)cc1O [Compound 5e]
effect on DNA-binding activity of STAT5:STAT5 homodimers (STAT5:STAT5 homodimers): minimal effect
effect on DNA-binding activity of STAT1:STAT1 homodimers (STAT1:STAT1 homodimers): minimal effect

SMILES: O=C(O)c1ccc(N(Cc2ccc(C3CCOCC3)cc2)C(=O)[C@H]2CCN2S(=O)(=O)c2c(F)c(F)c(F)c(F)c2F)cc1O [Compound 5g]
effect on DNA-binding activity of STAT5:STAT5 homodimers (STAT5:STAT5 homodimers): minimal effect
effect on DNA-binding activity of STAT1:STAT1 homodimers (STAT1:STAT1 homodimers): minimal effect

SMILES: O=C(O)c1ccc(N(Cc2ccc(C3CCCCC3)nc2)C(=O)[C@H]2CCN2S(=O)(=O)c2c(F)c(F)c(F)c(F)c2F)cc1O [Compound 5m]
effect on DNA-binding activity of STAT5:STAT5 homodimers (STAT5:STAT5 homodimers): minimal effect
effect on DNA-binding activity of STAT1:STAT1 homodimers (STAT1:STAT1 homodimers): minimal effect

SMILES: COC(=O)c1ccc(N(Cc2ccc(C3CCCCC3)nc2)C(=O)[C@H]2CCN2S(=O)(=O)c2c(F)c(F)c(F)c(F)c2F)cc1O [Compound 7c]
EC50 (MCF-10A cells): 3.6 µM

SMILES: COC(=O)c1ccc(N(Cc2cnc(C3CCCCC3)cn2)C(=O)[C@H]2CCN2S(=O)(=O)c2c(F)c(F)c(F)c(F)c2F)c(F)c1 [Compound 7e]
inhibition of colony formation (MDA-MB-231 cells [4]; 0.5 μM): minimal to moderate inhibition of colony formation
inhibition of colony formation (MDA-MB-231 cells [4]; 1 μM): near-complete inhibition
viability, anchorage-dependent and independent growth, and colony formation [2]: strongly inhibited

SMILES: COC(=O)c1ccc(N(Cc2cnc(C3CCCCC3)cn2)C(=O)[C@H]2CCN2S(=O)(=O)c2c(F)c(F)c(F)c(F)c2F)cc1O [Compound 7f]
inhibition of colony formation (MDA-MB-231 cells [4]; 0.5 μM): minimal to moderate inhibition of colony formation
inhibition of colony formation (MDA-MB-231 cells [4]; 1 μM): significant inhibition
viability, anchorage-dependent and independent growth, and colony formation [2]: strongly inhibited

SMILES: O=C(NO)c1ccc(N(Cc2ccc(C3CCCCC3)cc2)C(=O)[C@H]2CCN2S(=O)(=O)c2c(F)c(F)c(F)c(F)c2F)cc1O [Compound 8d]
effect on DNA-binding activity of STAT5:STAT5 homodimers (STAT5:STAT5 homodimers): minimal effect
effect on DNA-binding activity of STAT1:STAT1 homodimers (STAT1:STAT1 homodimers): minimal effect

SMILES: O=C(NO)c1ccc(N(Cc2ccc(C3CCCCC3)cc2)C(=O)[C@H]2CCN2S(=O)(=O)c2c(F)c(F)c(F)c(F)c2F)c(F)c1 [Compound 8f]
effect on DNA-binding activity of STAT5:STAT5 homodimers (STAT5:STAT5 homodimers): minimal effect
effect on DNA-binding activity of STAT1:STAT1 homodimers (STAT1:STAT1 homodimers): minimal effect

SMILES: O=C(NO)c1ccc(N(Cc2ccc(C3CCCCC3)cn2)C(=O)[C@H]2CCN2S(=O)(=O)c2c(F)c(F)c(F)c(F)c2F)c(F)c1 [Compound 8l]
activity against breast cancer cells [2]: weakly active

SMILES: CN(CC(=O)N(Cc1ccc(C2CCCCC2)cc1)c1ccc(C(=O)O)cc1)S(=O)(=O)c1c(F)c(F)c(F)c(F)c1F [SH4-54]
cellular activities of parent lead compounds [1]: 4.5 µM

SMILES: CN(CC(=O)N(Cc1ccc(C2CCCCC2)cc1)c1ccc(C(=O)NO)cc1)S(=O)(=O)c1c(F)c(F)c(F)c(F)c1F [SH5-07]
cellular activities of parent lead compounds [1]: 3.8 µM

SMILES: CC(=O)c1cc2c(o1)C(=O)c1ccccc1C2=O [napabucasin, reference compound]
constitutive STAT3 DNA-binding activity in cells [5]: weak to moderate effects
pY705STAT3 in breast cancer cells (pY705STAT3): weak to moderate effects
direct effect on STAT3 activity in the DNA-binding assay/EMSA (STAT3): minimal direct effect

Further lines, with some results ahead:

EMSA IC50 (STAT3; STAT3:DNA complexes, hSIE probe, 30 min preincubation at room temperature): loss of activity
SMILES: O=C(O)c1ccc(N(Cc2ccc(C3CCCCC3)cc2)C(=O)C2CN(S(=O)(=O)c3c(F)c(F)c(F)c(F)c3F)C2)cc1O [Compound 5c]

effect on DNA-binding activity of STAT5:STAT5 homodimers (STAT5:STAT5 homodimers): minimal effect
effect on DNA-binding activity of STAT1:STAT1 homodimers (STAT1:STAT1 homodimers): minimal effect
SMILES: O=C(O)c1cc(F)c(N(Cc2ccc(C3CCCCC3)cc2)C(=O)[C@H]2CCN2S(=O)(=O)c2c(F)c(F)c(F)c(F)c2F)cc1O [Compound 5i]

effect on DNA-binding activity of STAT5:STAT5 homodimers (STAT5:STAT5 homodimers): minimal effect
effect on DNA-binding activity of STAT1:STAT1 homodimers (STAT1:STAT1 homodimers): minimal effect
SMILES: O=C(O)c1ccc(N(Cc2ccc(C3CCOCC3)nc2)C(=O)[C@H]2CCN2S(=O)(=O)c2c(F)c(F)c(F)c(F)c2F)cc1O [Compound 5n]

EC50 (MDA-MB-231 cells [3]): > 10 µM
SMILES: O=C([C@H]1CCN1S(=O)(=O)c1c(F)c(F)c(F)c(F)c1F)N(Cc1ccc(C2CCCCC2)cc1)c1ccc(-c2nnn[nH]2)cc1 [Compound 6e]
activity against breast cancer cells [2]: weak cellular activity

effect on DNA-binding activity of STAT5:STAT5 homodimers (STAT5:STAT5 homodimers): minimal effect
effect on DNA-binding activity of STAT1:STAT1 homodimers (STAT1:STAT1 homodimers): minimal effect
EC50 (MDA-MB-468 cells): 2.5 µM
SMILES: COC(=O)c1ccc(N(Cc2ccc(C3CCCCC3)cc2)C(=O)[C@H]2CCN2S(=O)(=O)c2c(F)c(F)c(F)c(F)c2F)cc1O [Compound 7a]
EC50 (MCF-10A cells): 4.3 µM

effect on DNA-binding activity of STAT5:STAT5 homodimers (STAT5:STAT5 homodimers): minimal effect
effect on DNA-binding activity of STAT1:STAT1 homodimers (STAT1:STAT1 homodimers): minimal effect
SMILES: COC(=O)c1ccc(N(Cc2ccc(C3CCCCC3)cc2)C(=O)[C@H]2CCN2S(=O)(=O)c2c(F)c(F)c(F)c(F)c2F)c(F)c1 [Compound 7b]
EC50 (MCF-10A cells): 6 µM

effect on DNA-binding activity of STAT5:STAT5 homodimers (STAT5:STAT5 homodimers): minimal effect
SMILES: CNC(=O)c1ccc(N(Cc2ccc(C3CCCCC3)cn2)C(=O)[C@H]2CCN2S(=O)(=O)c2c(F)c(F)c(F)c(F)c2F)cc1O [Compound 8q]
inhibition of colony formation (MDA-MB-231 cells [4]; 1 μM): does not show any inhibitory effect
earliest time of inhibition of STAT3 DNA-binding activity in cells [5]: 6 h
constitutive STAT3 DNA-binding activity in cells [5]: inhibited to variable degrees
cell growth MDA-MB-231, trypan blue exclusion (MDA-MB-231 cells [6]): good activity
pY705STAT3 in breast cancer cells (pY705STAT3): inhibited pY705STAT3 in dose- and time-dependent manner
cell growth MCF-7, trypan blue exclusion (MCF-7 cells [7]): no effect

effect on DNA-binding activity of STAT5:STAT5 homodimers (STAT5:STAT5 homodimers): minimal effect
SMILES: O=C1NC(=O)c2cc(N(Cc3ccc(C4CCCCC4)cn3)C(=O)[C@H]3CCN3S(=O)(=O)c3c(F)c(F)c(F)c(F)c3F)ccc21 [Compound 9k]
inhibition of colony formation (MDA-MB-231 cells [4]; 0.5 μM): minimal to moderate inhibition of colony formation
inhibition of colony formation (MDA-MB-231 cells [4]; 1 μM): significant inhibition
earliest time of inhibition of STAT3 DNA-binding activity in cells [5]: 0.083 h
constitutive STAT3 DNA-binding activity in cells [5]: inhibited to variable degrees
cell growth MDA-MB-231, trypan blue exclusion (MDA-MB-231 cells [6]): strongly inhibited cell growth
pY705STAT3 in breast cancer cells (pY705STAT3): inhibited pY705STAT3 in dose- and time-dependent manner; also recorded: bounced back by 24 h
viability, anchorage-dependent and independent growth, and colony formation [2]: strongly inhibited
cell growth MCF-7, trypan blue exclusion (MCF-7 cells [7]): no effect

direct effect on STAT3 activity in the DNA-binding assay/EMSA (STAT3): minimal direct effect
SMILES: COc1ccc(S(=O)(=O)Nc2cc(-c3c(O)ccc4ccccc34)c(O)c3ccccc23)cc1 [Compound C188-9]
stronger activity against MCF-7 than MDA-MB-231 (MCF-7 cells [8]): 2 fold
